Assay results taken from ChEMBL document CHEMBL2311513, “Fragment growing and linking lead to novel nanomolar lactate dehydrogenase inhibitors” (J Med Chem, 2013).
Calls of active or inactive are those of the source. The rule behind the calls is not given here.

Columns and labels:
[1] = target: T1, L-lactate dehydrogenase A chain (Homo sapiens, UniProt P00338); test: Binding affinity to human LDH-A by surface plasmon resonance analysis
Outline: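 Human LDH-A amine-coupled to a CM5 chip (~13000 RU), carbonic anhydrase II as reference surface. Running buffer 10 mM HEPES, 150 mM NaCl, 3% DMSO. Compounds injected as 2-fold dilution series, top 1 mM, at 20 °C. Equilibrium and kinetic responses fitted to a 1:1 binding model to give Kd.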

[2] = target: T1, L-lactate dehydrogenase A chain; test: Inhibition of LDH-A (unknown origin) by enzyme assay
[3] = target: T1, L-lactate dehydrogenase A chain; test: Inhibition of LDH-A in human Ramos cells assessed as cellular lactate level at 200 uM after 4 hrs; type: cell-based
Outline: (§1)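 Supernatant sampled after 1 and 4 h. Extracellular lactate measured by a two-step lactate assay, both times within the linear range. Lactate expressed relative to vehicle, from a representative experiment.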

[4] = target: T1, L-lactate dehydrogenase A chain; test: Inhibition of LDH-A in human Ramos cells assessed as cellular lactate level at 200 uM after 1 hr; type: cell-based; outline: as §1
[5] = target: T1, L-lactate dehydrogenase A chain; test: Inhibition of LDH-A (unknown origin) in presence of 0.1% Triton
[6] = target: T1, L-lactate dehydrogenase A chain; test: Inhibition of LDH-A (unknown origin) in absence of 0.1% Triton
[7] = target: T1, L-lactate dehydrogenase A chain; test: Inhibition of LDH-A (unknown origin) up to 1 mM in presence of 0.1% Triton

SMILES	Kd [1]	IC50 [2]	other results
COc1cc(OCC(O)CO)c(Cl)cc1NC(=O)CSc1ccc(C(=O)O)cn1 (stereo unspecified)	360 µM	342 µM	
COc1cc(OC[C@@H](O)[C@@H](O)[C@H](O)[C@H](O)CNc2cc(F)cc(-c3ccc(C(=O)O)cn3)c2)c(Cl)cc1NC(=O)CSc1ccccn1	0.222 µM	2.4 µM	lactate level (% of vehicle) [3]: 61%; lactate level (% of vehicle) [4]: 21%
COc1cc(OC[C@@H](O)[C@@H](O)[C@H](O)[C@H](O)CNc2cc(F)cc(-c3ccc(C(=O)O)cn3)c2)c(Cl)cc1NC(=O)CSc1ccc(C(=O)O)cn1	0.019 µM	0.12 µM	lactate level (% of vehicle) [3]: 68%; lactate level (% of vehicle) [4]: 56%
COc1cc(OC[C@@H](O)[C@@H](O)[C@H](O)[C@H](O)COc2cc(F)cc(-c3ccc(C(=O)O)cn3)c2)c(Cl)cc1NC(=O)CSc1ccc(C(=O)O)cn1	0.068 µM	0.44 µM	IC50 [5]: 0.325 µM; IC50 [6]: 0.22 µM
O=C(O)c1ccc(-c2ccccc2)nc1	2300 µM	> 2000 µM	
COc1cc(OCCCOCCCOc2cc(F)cc(-c3ccc(C(=O)O)cn3)c2)c(Cl)cc1NC(=O)CSc1ccc(C(=O)O)cn1	0.85 µM	59 µM	
COc1cc(OC[C@H](O)[C@H](O)[C@@H](O)[C@@H](O)COc2cc(F)cc(-c3ccc(C(=O)O)cn3)c2)c(Cl)cc1NC(=O)CSc1ccc(C(=O)O)cn1	12 µM	15.2 µM	
COC(=O)c1ccc(SCC(=O)Nc2cc(Cl)c(OC[C@@H](O)[C@@H](O)[C@H](O)[C@H](O)CNc3cc(F)cc(-c4ccc(C(=O)OC)cn4)c3)cc2OC)nc1		> 10000 µM	inhibition [3]: inactive; inhibition [4]: inactive
COc1cc(OC[C@@H](O)[C@@H](O)[C@H](O)[C@H](O)CNc2cc(F)cc(-c3ccccn3)c2)c(Cl)cc1NC(=O)CSc1ccc(C(=O)O)cn1	2.95 µM	13 µM	lactate level (% of vehicle) [3]: 35%; lactate level (% of vehicle) [4]: 17%
O=C(O)CN1C(=O)/C(=C/c2ccc(O)c(O)c2)SC1=S			inhibition [7]: inactive
COc1ccc(Cl)cc1NC(=O)CSc1ccc(C(=O)O)cn1	137 µM	770 µM	
COc1cc(OCCCNC(=O)COc2cc(F)cc(-c3ccc(C(=O)O)cn3)c2)c(Cl)cc1NC(=O)CSc1ccc(C(=O)O)cn1	0.175 µM	2.4 µM	
O=C(O)COc1cc(F)cc(-c2ccc(C(=O)O)cn2)c1	1300 µM	2200 µM	
Nc1cc(F)cc(-c2ccc(C(=O)O)cn2)c1		1300 µM	
O=C(CCCCN1C(=O)/C(=C/c2ccc(O)c(O)c2)SC1=S)NCc1ccc(Cl)c(Cl)c1			inhibition [7]: inactive
